Measured values published in ChEMBL document CHEMBL4196177, “Synthesis, Evaluation, and Structure-Activity Relationship Study of Lanosterol Derivatives To Reverse Mutant-Crystallin-Induced Protein Aggregation” (J Med Chem, 2018).
Substitutions are numbered along the chain they refer to. Calls of active or inactive are those of the source. No cut-off for these calls is given here.

Assays:
Alpha-crystallin B chain [1] = target: T1, Alpha-crystallin B chain (Homo sapiens, UniProt P02511, R120G); test: Inhibition of alpha-crystallin B R120G mutant (unknown origin)-induced intracellular protein aggregation expressed in human HeLa cells or HLE-B3 cells incubated for 6 to 8 hrs by fluorescence microscopy relative to untreated control; type: cell-based
[2] = test system: T2, Alpha-crystallin B chain (Homo sapiens), P02511 [R120G]; test: Induction of redissolving of aggregated alpha-crystallin B R120G mutant (unknown origin) at 200 uM incubated for 24 hrs by transmission-electron-microscopy
T2 sequence (whole entry): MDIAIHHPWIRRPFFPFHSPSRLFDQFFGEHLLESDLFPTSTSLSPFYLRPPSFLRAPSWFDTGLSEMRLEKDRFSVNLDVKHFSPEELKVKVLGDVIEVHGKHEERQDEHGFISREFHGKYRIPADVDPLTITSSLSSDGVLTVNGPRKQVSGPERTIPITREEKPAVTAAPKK
Method in brief: (§1)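 Pre-formed amyloid-like fibrils of mutant crystallin proteins were treated with compounds in liposomes or with a liposome vehicle. Fibrillar structures were then examined by negative-stain transmission electron microscopy.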

[3] = test system: T3, Alpha-crystallin A chain (Homo sapiens), P02489 [R116C]; test: Induction of redissolving of aggregated alpha-crystallin A R116C mutant (unknown origin) at 200 uM incubated for 24 hrs by ThT-fluorescence based assay
T3 sequence (whole entry): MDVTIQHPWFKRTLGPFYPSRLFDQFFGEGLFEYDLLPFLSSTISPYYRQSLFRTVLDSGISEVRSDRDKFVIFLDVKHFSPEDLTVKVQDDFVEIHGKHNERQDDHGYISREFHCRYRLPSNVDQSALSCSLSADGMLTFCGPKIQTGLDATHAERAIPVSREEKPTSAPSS
Method in brief: (§2)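 Purified mutant crystallin proteins, pre-formed into amyloid-like fibrils, were treated with compounds delivered in liposomes, with a liposome-only vehicle control. Redissolution was read as thioflavin T (ThT) fluorescence, n = 3.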

[4] = test system: T4, Alpha-crystallin A chain (Homo sapiens), P02489 [Y118D]; test: Induction of redissolving of aggregated alpha-crystallin A Y118D mutant (unknown origin) at 200 uM incubated for 24 hrs by transmission-electron-microscopy; method in brief: as §1
T4 sequence (whole entry): T3 sequence (whole entry) with C116R, Y118D

[5] = test system: T5, Gamma-crystallin C (Homo sapiens), P07315 [G129C]; test: Induction of redissolving of aggregated gamma-crystallin C G129C mutant (unknown origin) at 200 uM incubated for 24 hrs by ThT-fluorescence based assay; method in brief: as §2
T5 sequence (whole entry): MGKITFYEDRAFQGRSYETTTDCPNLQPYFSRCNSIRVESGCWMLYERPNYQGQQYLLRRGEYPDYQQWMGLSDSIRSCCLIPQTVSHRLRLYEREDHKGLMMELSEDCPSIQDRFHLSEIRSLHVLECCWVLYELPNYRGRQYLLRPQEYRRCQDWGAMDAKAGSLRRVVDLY

[6] = test system: T6, Alpha-crystallin A chain (Homo sapiens), P02489 [R116H]; test: Induction of redissolving of aggregated alpha-crystallin A R116H mutant (unknown origin) at 200 uM incubated for 24 hrs by ThT-fluorescence based assay; method in brief: as §2
T6 sequence (whole entry): T3 sequence (whole entry) with C116H

[7] = test system: T2, Alpha-crystallin B chain (Homo sapiens), P02511 [R120G]; test: Induction of redissolving of aggregated alpha-crystallin B R120G mutant (unknown origin) at 200 uM incubated for 24 hrs by ThT-fluorescence based assay; method in brief: as §2
[8] = test system: T3, Alpha-crystallin A chain (Homo sapiens), P02489 [R116C]; test: Induction of redissolving of aggregated alpha-crystallin A R116C mutant (unknown origin) at 200 uM incubated for 24 hrs by transmission-electron-microscopy; method in brief: as §1
[9] = test system: T6, Alpha-crystallin A chain (Homo sapiens), P02489 [R116H]; test: Induction of redissolving of aggregated alpha-crystallin A R116H mutant (unknown origin) at 200 uM incubated for 24 hrs by transmission-electron-microscopy; method in brief: as §1
Alpha-crystallin B chain [10] = target: T1, Alpha-crystallin B chain; test: Induction of redissolving of aggregated alpha-crystallin B R120G mutant (unknown origin) incubated for 24 hrs by ThT-fluorescence based assay
Method in brief: (§3)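 Dose–response EC50 for redissolving pre-formed amyloid-like fibrils of αA Y118D or αB R120G crystallin. Compounds were delivered in liposomes and the read-out was thioflavin T fluorescence.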

Alpha-crystallin A chain = Alpha-crystallin A chain (Homo sapiens, UniProt P02489, Y118D); test: Induction of redissolving of aggregated alpha-crystallin A Y118D mutant (unknown origin) incubated for 24 hrs by ThT-fluorescence based assay; method in brief: as §3
Sequence of Alpha-crystallin A chain (P02489 whole entry Y118D): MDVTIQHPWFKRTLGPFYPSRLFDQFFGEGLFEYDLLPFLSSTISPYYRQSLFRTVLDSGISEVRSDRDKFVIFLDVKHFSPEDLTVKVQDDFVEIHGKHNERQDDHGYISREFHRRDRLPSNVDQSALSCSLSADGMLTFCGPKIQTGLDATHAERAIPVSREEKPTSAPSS

Question: With `C[C@H](CCCC(C)(C)O)[C@H]1CC[C@@]2(C)[C@@]34CC[C@H]5C(C)(C)/C(=N/O)CC[C@]5(C)[C@]3(CC[C@]12C)O4` as the compound, how does the EC50 (Alpha-crystallin B chain [1]) read?
Answer: Not Active

Question: And the Activity [2]?
Answer: inactive

Question: And the Activity [3]?
Answer: inactive

Question: What about the Activity [4] of the same compound?
Answer: inactive

Question: What about the Activity [5] of the same compound?
Answer: inactive

Question: And the Activity [6]?
Answer: inactive

Question: What about the Activity [7] of the same compound?
Answer: inactive

Question: And the Activity [8]?
Answer: inactive

Question: And the Activity [9]?
Answer: inactive

Question: How did the Activity [2] turn out when `C[C@H](CCCC(C)(C)O)[C@H]1CC[C@@]2(C)C3=C(CC[C@]12C)[C@@]1(C)CC[C@H](O)C(C)(C)[C@@H]1CC3` was run?
Answer: Active

Question: And the Activity [3]?
Answer: Active

Question: What about the Activity [4] of the same compound?
Answer: Active

Question: And the Activity [5]?
Answer: Active

Question: What about the Activity [6] of the same compound?
Answer: Active

Question: And the EC50 (Alpha-crystallin B chain [10])?
Answer: 3120 nM

Question: And the Activity [7]?
Answer: Active

Question: And the Activity [8]?
Answer: Active

Question: What about the Activity [9] of the same compound?
Answer: Active

Question: And the EC50 (Alpha-crystallin A chain)?
Answer: 35.6 nM
